# Activity calls are given as the source filed them. The calls are words filed in the database; no cut-off is given here.
# Columns and labels:
# [1] = organism: Homo sapiens; assay: Neuroprotective activity against tetracycline removal-induced oxidative stress in human MC65 cells assessed as reduction in accumulation of intracellular ROS at 1 uM incubated for 48 hrs by DCFH-DA staining-based fluorescence analysis relative to control; type: functional, cell-based
# Summary of the method: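 MC65 cells without TC given compound (1 μM) for 48 h, then incubated with DCFH-DA (25 μM) for 1 h. ROS given as percentage of fluorescence intensity relative to +TC control; error bars SEM, Student t-test versus −TC control.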
# [2] = Neuroprotective activity against tetracycline removal-induced cytotoxicity in human MC65 cells assessed as increase in cell viability incubated for 72 hrs by MTT assay; type: functional, cell-based; settings: MC65, 72 h
# Summary of the method: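 MC65 cells (C99 expression under tetracycline suppression; cytotoxicity induced by TC removal) treated across a concentration range for 72 h under −TC, with +TC cultures as 100% viability reference. Viability read by MTT. EC50 reported as mean ± SEM of three independent experiments.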
# [3] = Metal chelating activity assessed as compound-Zn2+ complex formation at 50 uM after 10 mins by UV-vis spectroscopy
# Summary of the method: (§1)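 Compound at 50 μM mixed with CuSO₄, FeCl₂ or ZnCl₂ (60 μM) at room temperature for 10 min; UV-vis spectrum then recorded from 300 to 550 nm.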
# [4] = Metal chelating activity assessed as compound-Fe2+ complex formation at 50 uM after 10 mins by UV-vis spectroscopy; summary of the method: as §1
# [5] = Metal chelating activity assessed as compound-Cu2+ complex formation at 50 uM after 10 mins by UV-vis spectroscopy; summary of the method: as §1
# [6] = organism: Homo sapiens; assay: Neuroprotective activity against tetracycline removal-induced mitochondrial oxidative stress in human MC65 cells assessed as reduction in accumulation of mitoROS at 0.1 to 1 uM incubated for 48 hrs by MitoSOX red dye-based flow cytometric analysis relative to control; type: functional, cell-based
# Summary of the method: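 After TC removal, MC65 cells were exposed to compound at 1, 0.3 or 0.1 μM for 48 h, then loaded with MitoSOX (2.5 μM) for 30 min. Mitochondrial ROS expressed as percent fluorescence intensity versus +TC control; error bars SEM, Student t-test versus −TC control.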
Activity [3],Activity [4],Activity [5],Structure (SMILES),Activity [1],EC50 [2],Activity [6]
–,–,–,COc1cc(/C=C/C(=O)C(Cc2cn(CCCCNC(=O)CCC(=O)NCCCN3CCN(CCCNC(=O)CO[C@H]4CC[C@@]5(C)C(=CC[C@H]6[C@@H]7CC[C@H]([C@H](C)CCCC(C)C)[C@@]7(C)CC[C@@H]65)C4)CC3)nn2)C(=O)/C=C/c2ccc(O)c(OC)c2)ccc1O,Active,140 nM,–
inactive,Active,Active,COc1cc(/C=C/C(=O)C(Cc2cn(CCC(=O)NCCCN3CCN(CCCNC(=O)CCN4CCN(CCCO[C@H]5CC[C@@]6(C)C(=CC[C@H]7[C@@H]8CC[C@H]([C@H](C)CCCC(C)C)[C@@]8(C)CC[C@@H]76)C5)CC4)CC3)nn2)C(=O)/C=C/c2ccc(O)c(OC)c2)ccc1O,Active,136 nM,–
–,–,–,COc1cc(/C=C/C(=O)C(Cc2cn(CCNC(=O)CCC(=O)NCCCN3CCN(CCCNC(=O)CO[C@H]4CC[C@@]5(C)C(=CC[C@H]6[C@@H]7CC[C@H]([C@H](C)CCCC(C)C)[C@@]7(C)CC[C@@H]65)C4)CC3)nn2)C(=O)/C=C/c2ccc(O)c(OC)c2)ccc1O,Active,74.1 nM,–
–,–,–,COc1cc(/C=C/C(=O)C(Cc2cn(CCCCNC(=O)CCC(=O)NCCCN3CCN(CCCNC(=O)CCN4CCN(CCCO[C@H]5CC[C@@]6(C)C(=CC[C@H]7[C@@H]8CC[C@H]([C@H](C)CCCC(C)C)[C@@]8(C)CC[C@@H]76)C5)CC4)CC3)nn2)C(=O)/C=C/c2ccc(O)c(OC)c2)ccc1O,Active,359 nM,–
–,–,–,COc1cc(/C=C/C(=O)C(Cc2cn(CCC(=O)NCCCN3CCN(CCCNC(=O)CCC(=O)NCCCN4CCN(CCCNC(=O)CO[C@H]5CC[C@@]6(C)C(=CC[C@H]7[C@@H]8CC[C@H]([C@H](C)CCCC(C)C)[C@@]8(C)CC[C@@H]76)C5)CC4)CC3)nn2)C(=O)/C=C/c2ccc(O)c(OC)c2)ccc1O,Active,103 nM,–
–,–,–,COc1cc(/C=C/C(=O)C(Cc2cn(CCNC(=O)CCC(=O)NCCCN3CCN(CCCNC(=O)CCN4CCN(CCCO[C@H]5CC[C@@]6(C)C(=CC[C@H]7[C@@H]8CC[C@H]([C@H](C)CCCC(C)C)[C@@]8(C)CC[C@@H]76)C5)CC4)CC3)nn2)C(=O)/C=C/c2ccc(O)c(OC)c2)ccc1O,Active,132 nM,–
–,–,–,COc1cc(/C=C/C(=O)C(Cc2cn(CCCCC(=O)NCCCN3CCN(CCCNC(=O)CO[C@H]4CC[C@@]5(C)C(=CC[C@H]6[C@@H]7CC[C@H]([C@H](C)CCCC(C)C)[C@@]7(C)CC[C@@H]65)C4)CC3)nn2)C(=O)/C=C/c2ccc(O)c(OC)c2)ccc1O,Active,107 nM,–
–,–,–,COc1cc(/C=C/C(=O)C(Cc2cn(CCCCC(=O)NCCCN3CCN(CCCNC(=O)CCN4CCN(CCCO[C@H]5CC[C@@]6(C)C(=CC[C@H]7[C@@H]8CC[C@H]([C@H](C)CCCC(C)C)[C@@]8(C)CC[C@@H]76)C5)CC4)CC3)nn2)C(=O)/C=C/c2ccc(O)c(OC)c2)ccc1O,Active,238 nM,–
–,–,–,COc1cc(/C=C/C(=O)C(Cc2cn(CCCCC(=O)NCCCN3CCN(CCCNC(=O)CCC(=O)NCCCN4CCN(CCCNC(=O)CO[C@H]5CC[C@@]6(C)C(=CC[C@H]7[C@@H]8CC[C@H]([C@H](C)CCCC(C)C)[C@@]8(C)CC[C@@H]76)C5)CC4)CC3)nn2)C(=O)/C=C/c2ccc(O)c(OC)c2)ccc1O,Active,105 nM,–
inactive,Active,Active,COc1cc(/C=C/C(=O)C(Cc2cn(CCC(=O)NCCCN3CCN(CCCNC(=O)CO[C@H]4CC[C@@]5(C)C(=CC[C@H]6[C@@H]7CC[C@H]([C@H](C)CCCC(C)C)[C@@]7(C)CC[C@@H]65)C4)CC3)nn2)C(=O)/C=C/c2ccc(O)c(OC)c2)ccc1O,Active,81.9 nM,Dose-dependent effect

# Reference: ChEMBL document CHEMBL4387745, “Development of bivalent compounds as potential neuroprotectants for Alzheimer's disease” (Bioorg Med Chem Lett, 2019)
